Each block holds one compound with its values, some of them ahead of it. Active and inactive are the calls of the source. The calls are words filed in the database; no cut-off is given here.
Tests used:
[1] = tested on: Mus musculus; assay: Antisepsis activity in C57BL/6 mouse assessed as inhibition of CLP-induced IL-1beta level in blood at 28 to 56 ug/kg, iv at 12 and 50 hrs post CLP surgery by ELISA; type: functional, organism-based
In short: (§1)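 Male C57BL/6 mice underwent CLP and received compound iv (28 or 56 μg/kg) at 12 and 50 h after CLP. Animals bled out. AST, ALT, BUN, creatinine and LDH measured in plasma/serum with biochemical kits. IL-1β, IL-6, IL-10, MCP-1 and TNF-α measured by ELISA. Means ± SD of five independent experiments.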

[2] = tested on: Mus musculus; assay: Antisepsis activity in C57BL/6 mouse CLP surgery model assessed as inhibition of HMGB1-induced leukocyte migration into peritoneal cavity at 28 to 56 ug/kg, iv; type: functional, organism-based
In short: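 Mice given HMGB1 (2 μg/mouse) iv for 16 h, then compound (28 or 56 μg/kg) for 6 h. Peritoneal cavity washed with 5 mL saline after 6 h. Fluid diluted in Türk's solution (0.01% crystal violet, 3% acetic acid). Leukocytes counted by light microscopy.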

[3] = target: T1, High mobility group protein B1 (Homo sapiens) (UniProt P09429); assay: Inhibition of HMGB1-mediated ICAM-1 expression level in HUVEC at 0.1 to 1 uM after 6 hrs by ELISA; type: cell-based
T1 sequence (whole entry): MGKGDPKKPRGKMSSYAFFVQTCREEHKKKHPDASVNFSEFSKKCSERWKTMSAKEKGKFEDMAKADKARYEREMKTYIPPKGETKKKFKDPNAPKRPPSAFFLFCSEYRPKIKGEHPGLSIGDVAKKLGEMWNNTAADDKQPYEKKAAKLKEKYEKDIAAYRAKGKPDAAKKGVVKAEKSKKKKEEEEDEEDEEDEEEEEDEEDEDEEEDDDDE
In short: (§2)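 Confluent HUVECs treated with HMGB1 (1 μg/mL, 16 h), then compound (0–1 μM) for 6 h. Cells fixed in 1% paraformaldehyde and probed with anti-VCAM-1, ICAM-1 or E-selectin (1:50, 1 h, 37 °C). Peroxidase anti-mouse IgG (1:2000) added, developed with o-phenylenediamine, read at 490 nm.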

[4] = target: T1, High mobility group protein B1 (Homo sapiens); assay: Inhibition of HMGB1-mediated E-selectin expression level in HUVEC at 0.1 to 1 uM after 6 hrs by ELISA; type: cell-based; in short: as §2
[5] = tested on: Mus musculus; assay: Antisepsis activity in C57BL/6 mouse assessed as inhibition of CLP-induced HMGB1 release in serum at 28 to 56 ug/kg, iv administered 12 hrs post CLP challenge by ELISA; type: functional, organism-based
In short: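 Male C57BL/6 mice underwent CLP and received compound iv (28 or 56 μg/kg) 12 h later; n = 5. Mice killed 24 h after CLP. Serum HMGB1 measured by ELISA.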

[6] = tested on: Mus musculus; assay: Antisepsis activity in C57BL/6 mouse assessed as inhibition of CLP-induced mortality at 56 ug/kg, iv administered twice daily at 12 and 50 hrs post CLP measured every 6 hrs post CLP for 150 hrs (reference value: 40%); type: functional; conditions: C57BL/6, iv
[7] = tested on: Mus musculus; assay: Antisepsis activity in C57BL/6 mouse assessed as inhibition of CLP-induced creatinine level in plasma at 28 to 56 ug/kg, iv at 12 and 50 hrs post CLP surgery; type: functional, organism-based; in short: as §1
[8] = target: T1, High mobility group protein B1 (Homo sapiens); assay: Inhibition of HMGB1-mediated human neutrophil adhesion in HUVEC after 6 hrs by ELISA; type: cell-based
In short: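 HUVEC monolayers treated with HMGB1 (1 μg/mL, 16 h), then compound (0–1 μM) for 6 h. Human neutrophils (1.5 × 10^6 cells/mL) labelled with Vybrant DiD dye and added to the washed monolayers. Adhesion measured by fluorescence.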

[9] = tested on: Mus musculus; assay: Antisepsis activity in C57BL/6 mouse assessed as inhibition of CLP-induced ALT level in plasma at 28 to 56 ug/kg, iv at 12 and 50 hrs post CLP surgery; type: functional, organism-based; in short: as §1
[10] = tested on: HUVEC; assay: Effect on barrier integrity in HUVEC at 1 uM after 6 hrs by spectrophotometric method; type: ADME, cell-based; conditions: human
In short: (§3)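 HUVECs (5 × 10^4 cells/well) grown 3 days on 3 μm Transwells to confluence. Monolayers exposed to LPS (100 ng/mL, 4 h) or HMGB1 (1 μg/mL, 16 h), or left unstimulated, then treated with compound for 6 h. Flux of albumin-bound Evans blue measured spectrophotometrically.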

[11] = target: T1, High mobility group protein B1 (Homo sapiens); assay: Inhibition of HMGB1-induced RAGE expression level in HUVEC at 0.1 to 1 uM after 6 hrs by ELISA; type: cell-based
In short: (§4)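 Confluent HUVECs activated with HMGB1 (1 μg/mL, 16 h), then incubated with compound for 6 h. Surface TLR2, TLR4 and RAGE determined by cell-based ELISA with specific antibodies.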

[12] = target: T1, High mobility group protein B1 (Homo sapiens); assay: Inhibition of HMGB1-induced TLR2 expression level in HUVEC at 0.1 to 1 uM after 6 hrs by ELISA; type: cell-based; in short: as §4
[13] = tested on: Mus musculus; assay: Antisepsis activity in C57BL/6 mouse assessed as inhibition of CLP-induced MCP1 level in blood at 28 to 56 ug/kg, iv at 12 and 50 hrs post CLP surgery by ELISA; type: functional, organism-based; in short: as §1
[14] = tested on: Mus musculus; assay: Antisepsis activity in C57BL/6 mouse CLP surgery model assessed as reduction in bacterial burden in peritoneal lavage fluid at 28 to 56 ug/kg, iv measured after 24 hrs; type: functional, organism-based
In short: (§5)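 Male C57BL/6 mice (27 g) underwent CLP: cecum ligated 5 mm from tip and punctured once with a 22-gauge needle. Peritoneal lavage fluid and blood collected 24 h after CLP and centrifuged. Diluted samples plated on 5% sheep blood agar at 37 °C for 24 h, then CFUs counted; n = 10.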

[15] = tested on: Mus musculus; assay: Antisepsis activity in C57BL/6 mouse assessed as inhibition of CLP-induced blood urea nitrogen level in plasma at 28 to 56 ug/kg, iv at 12 and 50 hrs post CLP surgery; type: functional, organism-based; in short: as §1
[16] = tested on: Mus musculus; assay: Antisepsis activity in C57BL/6 mouse assessed as inhibition of CLP-induced IL-10 level in blood at 28 to 56 ug/kg, iv at 12 and 50 hrs post CLP surgery by ELISA; type: functional, organism-based; in short: as §1
[17] = target: T1, High mobility group protein B1 (Homo sapiens); assay: Inhibition of HMGB1-mediated disruption of barrier integrity in HUVEC by measuring flux of albumin-bound evans blue after 6 hrs by spectrophotometric method; type: cell-based; in short: as §3
[18] = tested on: Mus musculus; assay: Antisepsis activity in C57BL/6 mouse assessed as inhibition of HMGB1-induced vascular hyperpermeability by measuring amount of evans blue in the peritoneal washings at 28 to 56 ug/kg, iv pretreated with HMGB1 for 16 hrs followed by compound treatment measured after 6 hrs […]; type: functional, organism-based
In short: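 Mice given iv HMGB1 (2 μg/mouse) for 16 h, then compound (28 or 56 μg/kg) for 6 h. 1% Evans blue in saline injected iv; mice killed 30 min later. Peritoneal washings (5 mL saline) centrifuged at 200g for 10 min and read at 650 nm. Dye leak read from a standard curve as μg/mouse; n = 5.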

[19] = tested on: HUVEC; assay: Effect on HMGB1 release in HUVEC at > 0.2 uM after 6 hrs by ELISA; type: ADME, cell-based; conditions: human
[20] = tested on: Mus musculus; assay: Antisepsis activity in C57BL/6 mouse assessed as inhibition of CLP-induced death at 56 ug/kg, iv measured 12 hrs post CLP; type: functional, organism-based
[21] = tested on: Mus musculus; assay: Antisepsis activity in C57BL/6 mouse assessed as inhibition of CLP-induced IL-6 level in blood at 28 to 56 ug/kg, iv at 12 and 50 hrs post CLP surgery by ELISA; type: functional, organism-based; in short: as §1
[22] = target: T1, High mobility group protein B1 (Homo sapiens); assay: Inhibition of HMGB1-mediated human neutrophil migration in HUVEC after 6 hrs by crystal violet staining based microscopy; type: cell-based
In short: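 HUVECs (6 × 10^4 cells/well) grown 3 days on 8 μm Transwells, then treated with HMGB1 (1 μg/mL, 16 h) and compound for 6 h before cells added to the upper chamber. Migrated cells fixed in 8% glutaraldehyde and stained with 0.25% crystal violet. Nine 200× fields per well counted; run in duplicate; migration index.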

[23] = tested on: HUVEC; assay: Cytotoxicity against HUVEC assessed as reduction in cell viability up to 5 uM after 48 hrs by MTT assay; type: cell-based; conditions: human
In short: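 HUVECs (passage 3–5; 5 × 10^3 cells/well) seeded for 24 h, then exposed to compound for 48 h. MTT (1 mg/mL) added for 4 h. Formazan dissolved in DMSO and read at 540 nm.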

[24] = tested on: Mus musculus; assay: Antisepsis activity in C57BL/6 mouse assessed as inhibition of CLP-induced TNFalpha level in blood at 28 to 56 ug/kg, iv at 12 and 50 hrs post CLP surgery by ELISA; type: functional, organism-based; in short: as §1
[25] = tested on: Mus musculus; assay: Antisepsis activity in C57BL/6 mouse assessed as inhibition of CLP-induced lactate dehydrogenase level in plasma at 28 to 56 ug/kg, iv at 12 and 50 hrs post CLP surgery; type: functional, organism-based; in short: as §1
[26] = tested on: Lipopolysaccharide (LPS); assay: Inhibition of bacterial LPS-mediated disruption of barrier integrity in HUVEC by measuring flux of albumin-bound evans blue after 6 hrs by spectrophotometric method; type: cell-based; conditions: Bacteria; in short: as §3
[27] = target: T1, High mobility group protein B1 (Homo sapiens); assay: Inhibition of HMGB1-mediated p38 MAPK phosphorylation in HUVEC at 0.1 to 1 uM after 6 hrs by ELISA; type: cell-based
In short: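 HUVECs activated with HMGB1 (1 μg/mL, 16 h), then treated with compound for 6 h. Phospho-p38 MAPK measured by ELISA kit.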

[28] = tested on: Mus musculus; assay: Antisepsis activity in C57BL/6 mouse CLP surgery model assessed as reduction in bacterial burden in blood at 28 to 56 ug/kg, iv measured after 24 hrs; type: functional, organism-based; in short: as §5
[29] = target: T1, High mobility group protein B1 (Homo sapiens); assay: Inhibition of HMGB1-induced TLR4 expression level in HUVEC at 0.1 to 1 uM after 6 hrs by ELISA; type: cell-based; in short: as §4
[30] = tested on: Mus musculus; assay: Antisepsis activity in C57BL/6 mouse assessed as inhibition of CLP-induced AST level in plasma at 28 to 56 ug/kg, iv at 12 and 50 hrs post CLP surgery; type: functional, organism-based; in short: as §1
[31] = target: T1, High mobility group protein B1 (Homo sapiens); assay: Inhibition of LPS-induced HMGB1 release in HUVEC at > 0.2 uM pretreated with bacterial LPS for 16 hrs followed by compound treatment measured after 6 hrs by ELISA; type: cell-based
[32] = target: T1, High mobility group protein B1 (Homo sapiens); assay: Inhibition of HMGB1-mediated VCAM-1 expression level in HUVEC at 0.1 to 1 uM after 6 hrs by ELISA; type: cell-based; in short: as §2
[33] = target: Beta-secretase 1 (Homo sapiens, UniProt P56817); assay: Inhibition of recombinant human BACE1 using RhEVNLDAEFK-Quencher as substrate after 60 mins by fluorescence assay
Chain of Beta-secretase 1 (P56817 whole entry): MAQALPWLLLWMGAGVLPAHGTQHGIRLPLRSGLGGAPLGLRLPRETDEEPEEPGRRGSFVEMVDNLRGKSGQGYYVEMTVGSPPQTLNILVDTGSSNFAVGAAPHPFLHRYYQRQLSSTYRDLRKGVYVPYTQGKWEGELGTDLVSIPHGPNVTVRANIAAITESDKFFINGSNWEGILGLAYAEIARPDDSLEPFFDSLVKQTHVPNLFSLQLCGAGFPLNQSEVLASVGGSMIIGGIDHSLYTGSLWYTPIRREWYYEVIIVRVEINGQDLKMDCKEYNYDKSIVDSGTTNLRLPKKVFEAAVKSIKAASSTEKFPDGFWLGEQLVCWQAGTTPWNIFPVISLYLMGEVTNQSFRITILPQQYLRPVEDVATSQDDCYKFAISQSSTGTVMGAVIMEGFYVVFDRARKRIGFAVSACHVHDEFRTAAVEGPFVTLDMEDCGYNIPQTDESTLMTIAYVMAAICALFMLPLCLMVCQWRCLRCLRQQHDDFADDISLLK

Structure (SMILES): Cc1c(O)cc2oc3oc4ccccc4c3c(=O)c2c1O
inhibition [1]: Active | inhibition [2]: Active | inhibition [3]: Active | inhibition [4]: Active | inhibition [5]: Active | mortality at 0.056 mg/kg [6]: 60% | inhibition [7]: Active | inhibition [8]: Dose-dependent effect | inhibition [9]: Active | Activity [10]: Non-Toxic | inhibition [11]: Active | inhibition [12]: Active | inhibition [13]: Active | Activity [14]: Active | inhibition [15]: Active | inhibition [16]: Active | inhibition [17]: Dose-dependent effect | inhibition [18]: Active | Activity [19]: Non-Toxic | inhibition [20]: inactive | inhibition [21]: Active | inhibition [22]: Dose-dependent effect | Activity [23]: Non-Toxic | inhibition [24]: Active | inhibition [25]: Active | inhibition [26]: Dose-dependent effect | inhibition [27]: Active | Activity [28]: Active | inhibition [29]: Active | inhibition [30]: Active | inhibition [31]: Active | inhibition [32]: Active

IC50 [33]: 5.6 µM
Structure (SMILES): Cc1c(O)cc2oc3c(c(=O)c2c1O)-c1ccc(O)cc1OC3O (stereo not drawn) [BOERAVINONE E]
